From ChEMBL document CHEMBL3286247, “Expansion of Antibacterial Spectrum of Muraymycins toward Pseudomonas aeruginosa” (ACS Med Chem Lett, 2014)
≈ marks a conversion by molar mass, not a printed value.

Assays:
Pseudomonas aeruginosa [1] = test: Antibacterial activity against Pseudomonas aeruginosa PAO1 assessed as growth inhibition after 20 hrs by microdilution method; format: functional; conditions: PAO1, 20 h
Outline: (§1)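 Broth microdilution per CLSI in cation-adjusted Mueller-Hinton broth, using serial 2-fold compound dilutions. Each strain was inoculated at 5 × 10⁴ CFU per well in 0.1 mL. Plates were incubated at 35 °C for 20 h, and the MIC was then scored.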

[2] = Inhibition of Staphylococcus aureus MraY by fluorescence assay
Outline: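 Purified S. aureus MraY was given UDP-MurNAc-dansylpentapeptide as substrate. Formation of dansylated lipid I was followed by fluorescence enhancement (excitation 355 nm, emission 535 nm).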

Pseudomonas aeruginosa [3] = test: Antibacterial activity against Pseudomonas aeruginosa YY165 deltamexB mutant assessed as growth inhibition after 20 hrs by microdilution method; format: functional; conditions: YY165, 20 h
Outline: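 Broth microdilution per CLSI in cation-adjusted Mueller–Hinton broth; serial 2-fold compound dilutions inoculated with 5 × 10⁴ CFU per well (0.1 mL), incubated 35 °C for 20 h, then MIC scored. Strain YY165 is a MexB deletion mutant lacking the inner-membrane transporter of the MexAB-OprM efflux system.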

Pseudomonas aeruginosa [4] = test: Antibacterial activity against Pseudomonas aeruginosa ATCC 25619 assessed as growth inhibition after 20 hrs by microdilution method; format: functional; conditions: ATCC 25619, 20 h; outline: as §1
Pseudomonas aeruginosa [5] = test: Antibacterial activity against clinical isolate Pseudomonas aeruginosa SR27156 assessed as growth inhibition after 20 hrs by microdilution method; format: functional; conditions: SR27156, 20 h; outline: as §1
Pseudomonas aeruginosa [6] = test: Antibacterial activity against Pseudomonas aeruginosa ATCC 27853 assessed as growth inhibition after 20 hrs by microdilution method; format: functional; conditions: ATCC 27853, 20 h; outline: as §1

What does the source list for `CCCCCCCCCCCCCCC[C@H](NC(=O)[C@@H](NC(=O)N[C@H](C(=O)O)C(C)C)[C@@H]1CCNC(=N)N1)C(=O)NCCCN[C@H](C(=O)O)[C@H](O[C@@H]1O[C@H](CN)[C@@H](O)[C@H]1O)[C@H]1O[C@@H](n2ccc(=O)[nH]c2=O)[C@H](O)[C@@H]1O`?
MIC (Pseudomonas aeruginosa [1]): > 64 µg/mL; IC50 [2]: 1.1 nM; MIC (Pseudomonas aeruginosa [3]): > 64 µg/mL; MIC (Pseudomonas aeruginosa [4]): > 64 µg/mL; MIC (Pseudomonas aeruginosa [5]): > 64 µg/mL; MIC (Pseudomonas aeruginosa [6]): > 64 µg/mL

What does the source list for `CCCCCCCCCCCCCCC[C@H](NC(=O)[C@@H](NC(=O)N[C@H](C(=O)O)C(C)C)[C@H]1CCNC(=N)N1)C(=O)NCCCN[C@H](C(=O)O)[C@H](O[C@@H]1O[C@H](CN)[C@@H](O)[C@H]1O)[C@H]1O[C@@H](n2ccc(=O)[nH]c2=O)[C@H](O)[C@@H]1O`?
MIC (Pseudomonas aeruginosa [1]): > 64 µg/mL; IC50 [2]: 0.8 nM; MIC (Pseudomonas aeruginosa [3]): > 64 µg/mL; MIC (Pseudomonas aeruginosa [4]): > 64 µg/mL; MIC (Pseudomonas aeruginosa [5]): > 64 µg/mL; MIC (Pseudomonas aeruginosa [6]): > 64 µg/mL

For `CCCCCCCCCCCCCCC[C@H](NC(=O)[C@H](CCCNC(=N)N)NC(=O)N[C@H](C(=O)O)C(C)C)C(=O)NCCCN[C@H](C(=O)O)[C@H](O[C@@H]1O[C@H](CN)[C@@H](O)[C@H]1O)[C@H]1O[C@@H](n2ccc(=O)[nH]c2=O)[C@H](O)[C@@H]1O`, which MIC (Pseudomonas aeruginosa [1]) is on record?
Its MIC is > 64 µg/mL.

And the IC50 [2]?
Its IC50 is 0.7 nM.

What about the MIC (Pseudomonas aeruginosa [3]) of the same compound?
The MIC was > 64 µg/mL.

What about the MIC (Pseudomonas aeruginosa [4]) of the same compound?
The MIC was > 64 µg/mL.

What about the MIC (Pseudomonas aeruginosa [5]) of the same compound?
The MIC was > 64 µg/mL.

What about the MIC (Pseudomonas aeruginosa [6]) of the same compound?
Its MIC is > 64 µg/mL.

For `CCCCCCCCCCCCCCC[C@H](NC(=O)[C@H](CCCN)NC(=O)N[C@H](C(=O)O)C(C)C)C(=O)NCCCN[C@H](C(=O)O)[C@H](O[C@@H]1O[C@H](CN)[C@@H](O)[C@H]1O)[C@H]1O[C@@H](n2ccc(=O)[nH]c2=O)[C@H](O)[C@@H]1O`, which MIC (Pseudomonas aeruginosa [1]) is on record?
Its MIC is > 64 µg/mL.

What about the IC50 [2] of the same compound?
The IC50 was 0.8 nM.

What about the MIC (Pseudomonas aeruginosa [3]) of the same compound?
Its MIC is > 64 µg/mL.

What about the MIC (Pseudomonas aeruginosa [4]) of the same compound?
Its MIC is > 64 µg/mL.

And the MIC (Pseudomonas aeruginosa [5])?
Its MIC is > 64 µg/mL.

And the MIC (Pseudomonas aeruginosa [6])?
Its MIC is > 64 µg/mL.

What does the source list for `CCCCCCCCCCCCCCC[C@H](NC(=O)[C@@H](NC(=O)OCc1ccccc1)[C@@H]1CCNC(=N)N1)C(=O)NCCCN[C@H](C(=O)O)[C@H](O[C@@H]1O[C@H](CN)[C@@H](O)[C@H]1O)[C@H]1O[C@@H](n2ccc(=O)[nH]c2=O)[C@H](O)[C@@H]1O`?
MIC (Pseudomonas aeruginosa [1]): > 64 µg/mL; IC50 [2]: 4.2 nM; MIC (Pseudomonas aeruginosa [3]): > 64 µg/mL; MIC (Pseudomonas aeruginosa [4]): > 64 µg/mL; MIC (Pseudomonas aeruginosa [5]): > 64 µg/mL; MIC (Pseudomonas aeruginosa [6]): > 64 µg/mL

What does the source list for `CCCCCCCCCCCCCCC[C@H](NC(=O)[C@@H](N)[C@@H]1CCNC(=N)N1)C(=O)NCCCN[C@H](C(=O)O)[C@H](O[C@@H]1O[C@H](CN)[C@@H](O)[C@H]1O)[C@H]1O[C@@H](n2ccc(=O)[nH]c2=O)[C@H](O)[C@@H]1O`?
MIC (Pseudomonas aeruginosa [1]): > 64 µg/mL; IC50 [2]: 2.4 nM; MIC (Pseudomonas aeruginosa [3]): 32 µg/mL (≈ 34.5 µM); MIC (Pseudomonas aeruginosa [4]): > 64 µg/mL; MIC (Pseudomonas aeruginosa [5]): 64 µg/mL (≈ 69 µM); MIC (Pseudomonas aeruginosa [6]): > 64 µg/mL

With `CCCCCCCCCCCCCCC[C@H](NC(=O)[C@@H](N)CCCN)C(=O)NCCCN[C@H](C(=O)O)[C@H](O[C@@H]1O[C@H](CN)[C@@H](O)[C@H]1O)[C@H]1O[C@@H](n2ccc(=O)[nH]c2=O)[C@H](O)[C@@H]1O` as the compound, how does the MIC (Pseudomonas aeruginosa [1]) read?
The MIC was 64 µg/mL (≈ 72.1 µM).

And the IC50 [2]?
Its IC50 is 3.8 nM.

What about the MIC (Pseudomonas aeruginosa [3]) of the same compound?
The MIC was 32 µg/mL (≈ 36.1 µM).

And the MIC (Pseudomonas aeruginosa [4])?
Its MIC is 32 µg/mL (≈ 36.1 µM).

And the MIC (Pseudomonas aeruginosa [5])?
Its MIC is 32 µg/mL (≈ 36.1 µM).

What about the MIC (Pseudomonas aeruginosa [6]) of the same compound?
Its MIC is 64 µg/mL (≈ 72.1 µM).

For `CCCCCCCCCCCCCCC[C@H](NC(=O)[C@@H](N)CCCNC(=N)N)C(=O)NCCCN[C@H](C(=O)O)[C@H](O[C@@H]1O[C@H](CN)[C@@H](O)[C@H]1O)[C@H]1O[C@@H](n2ccc(=O)[nH]c2=O)[C@H](O)[C@@H]1O`, which MIC (Pseudomonas aeruginosa [1]) is on record?
The MIC was 16 µg/mL (≈ 17.2 µM).

And the IC50 [2]?
The IC50 was 2.2 nM.

What about the MIC (Pseudomonas aeruginosa [3]) of the same compound?
Its MIC is 8 µg/mL (≈ 8.61 µM).

And the MIC (Pseudomonas aeruginosa [4])?
The MIC was 8 µg/mL (≈ 8.61 µM).

What about the MIC (Pseudomonas aeruginosa [5]) of the same compound?
Its MIC is 16 µg/mL (≈ 17.2 µM).

And the MIC (Pseudomonas aeruginosa [6])?
Its MIC is 32 µg/mL (≈ 34.4 µM).

Which results are given for `CCCCCCCCCCCCCCC[C@H](NC(=O)[C@@H](N)CCCSC)C(=O)NCCCN[C@H](C(=O)O)[C@H](O[C@@H]1O[C@H](CN)[C@@H](O)[C@H]1O)[C@H]1O[C@@H](n2ccc(=O)[nH]c2=O)[C@H](O)[C@@H]1O`?
MIC (Pseudomonas aeruginosa [1]): > 64 µg/mL; IC50 [2]: 8.5 nM; MIC (Pseudomonas aeruginosa [3]): 16 µg/mL (≈ 17.4 µM); MIC (Pseudomonas aeruginosa [4]): 16 µg/mL (≈ 17.4 µM); MIC (Pseudomonas aeruginosa [5]): 64 µg/mL (≈ 69.7 µM); MIC (Pseudomonas aeruginosa [6]): 64 µg/mL (≈ 69.7 µM)

With `C[C@@H](O)[C@H]1C(=O)N2C(C(=O)O)=C(S[C@@H]3CN[C@H](CNS(N)(=O)=O)C3)[C@H](C)[C@H]12` [DORIPENEM] as the compound, how does the MIC (Pseudomonas aeruginosa [1]) read?
The MIC was 0.5 µg/mL (≈ 1.19 µM).

What about the MIC (Pseudomonas aeruginosa [3]) of the same compound?
Its MIC is 0.25 µg/mL (≈ 0.595 µM).

And the MIC (Pseudomonas aeruginosa [4])?
Its MIC is 0.063 µg/mL (≈ 0.15 µM).

What about the MIC (Pseudomonas aeruginosa [5]) of the same compound?
Its MIC is 0.031 µg/mL (≈ 0.0737 µM).

And the MIC (Pseudomonas aeruginosa [6])?
The MIC was 0.5 µg/mL (≈ 1.19 µM).
